Measured values published in ChEMBL document CHEMBL4190282, “The Conjugated Double Bond of Coniferyl Aldehyde Is Essential for Heat Shock Factor 1 Mediated Cytotoprotection” (J Nat Prod, 2017).
Activity calls are given as the source filed them. No cut-off for these calls is given here.

Columns and labels:
L132 [1] = assay: Cytoprotective activity against paclitaxel-induced caspase3 cleavage in human L-132 cells at 3 uM pretreated for 1 hr followed by paclitaxel addition measured after 24 hrs by immunoblotting analysis; assay type: functional, cell-based
Summary of the method: (§1)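 Human embryonic lung L132 cells in RPMI with 10% FBS. 1 h pretreatment at 3 μM, then 0.5 μM paclitaxel or 20 μM cisplatin for 24 h, or 10 Gy 137Cs γ-rays (3.81 Gy/min) for 48 h. Cleaved PARP and caspase-3 immunoblotted (ECL); bands normalized to loading control, fold-change vs negative control, ≥3 independent experiments.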

MEF [2] = assay: Cytoprotective activity against paclitaxel-induced PARP cleavage in HSF1 deficient MEF at 3 uM pretreated for 1 hr followed by paclitaxel addition measured after 24 hrs by immunoblotting analysis; assay type: functional, cell-based; conditions: Mus musculus
Summary of the method: (§2)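 HSF1+/+ or HSF1−/− MEFs in DMEM with heat-inactivated 10% FBS, nonessential amino acids, glutamine, HEPES, 37 °C, 5% CO2. 1 h pretreatment at 3 μM, then 0.5 μM paclitaxel or 20 μM cisplatin for 24 h, or 10 Gy 137Cs γ-rays (3.81 Gy/min) for 48 h. Cleaved PARP and caspase-3 immunoblotted; bands normalized to loading control, fold-change vs negative control, ≥3 independent experiments.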

[3] = target: T1, Heat shock factor protein 1 (Homo sapiens) (UniProt Q00613); assay: Activation of HSF1 in human NCI-H460 cells expressing pGL4-hsp70 construct assessed as upregulation of hsp70 promoter activity at 10 to 30 uM after 12 hrs by luciferase reporter gene assay; assay type: cell-based
T1 sequence (whole entry): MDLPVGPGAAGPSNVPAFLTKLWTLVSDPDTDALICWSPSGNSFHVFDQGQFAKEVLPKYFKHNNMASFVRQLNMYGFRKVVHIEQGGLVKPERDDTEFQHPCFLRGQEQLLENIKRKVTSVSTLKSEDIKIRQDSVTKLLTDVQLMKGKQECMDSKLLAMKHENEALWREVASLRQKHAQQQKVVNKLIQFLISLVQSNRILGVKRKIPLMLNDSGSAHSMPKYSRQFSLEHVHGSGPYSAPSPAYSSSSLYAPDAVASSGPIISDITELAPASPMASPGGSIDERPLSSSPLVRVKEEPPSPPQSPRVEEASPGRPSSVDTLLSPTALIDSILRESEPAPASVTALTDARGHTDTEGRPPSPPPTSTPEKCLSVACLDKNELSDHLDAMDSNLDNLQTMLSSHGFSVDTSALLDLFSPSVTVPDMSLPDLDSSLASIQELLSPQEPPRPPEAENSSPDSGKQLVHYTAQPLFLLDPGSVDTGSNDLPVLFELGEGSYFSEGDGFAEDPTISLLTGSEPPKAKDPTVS
Summary of the method: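 NCI-H460 cells stably carrying hsp25 or hsp70 promoter–luciferase reporters, seeded, treated after 24 h at 10 or 30 μM and harvested 12 h later. Lysate luciferase normalized to β-galactosidase; mean of three independent experiments, fold-change vs negative control.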

[4] = target: T1, Heat shock factor protein 1 (Homo sapiens); assay: Activation of HSF1 in human NCI-H460 cells assessed as upregulation of HSP25 protein levels at 10 to 30 uM after 12 hrs by Western blot analysis; assay type: cell-based
Summary of the method: (§3)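 NCI-H460 cells treated 12 h at 10 or 30 μM; HSF1, HSP27 and HSP70 detected by Western blot.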

[5] = target: T1, Heat shock factor protein 1 (Homo sapiens); assay: Activation of HSF1 in human NCI-H460 cells assessed as upregulation of HSP70 protein levels at 10 to 30 uM after 12 hrs by Western blot analysis; assay type: cell-based; summary of the method: as §3
[6] = target: T1, Heat shock factor protein 1 (Homo sapiens); assay: Activation of HSF1 in human L132 cells assessed as increase in HSP25 mRNA expression at 3 uM after 12 hrs by RT-PCR analysis; assay type: cell-based
Summary of the method: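 L132 human lung fibroblasts treated 12 h at 3 μM; hsp27 and hsp70 mRNA measured by RT-PCR under the same conditions as immunoblotting. Celastrol 1 μM positive control.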

L132 [7] = assay: Cytotoxicity against human L-132 cells assessed as reduction in cell viability up to 20 uM after 24 hrs by MTT assay; assay type: cell-based; conditions: l132, 24 h
Summary of the method: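 L132 cells treated 24 h at indicated doses up to 20 μM. MTT (5 mg/mL in PBS) 4 h at 37 °C, formazan dissolved in DMSO, absorbance at 540 nm converted to cell number via calibration curve. Celastrol positive control.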

L132 [8] = assay: Cytoprotective activity against cisplatin-induced caspase3 cleavage in human L-132 cells at 3 uM pretreated for 1 hr followed by cisplatin addition measured after 24 hrs by immunoblotting analysis; assay type: functional, cell-based; summary of the method: as §1
L132 [9] = assay: Cytoprotective activity against IR-induced PARP cleavage in human L-132 cells at 3 uM pretreated for 1 hr followed by 10 Gy irradiation measured after 48 hrs by immunoblotting analysis; assay type: functional, cell-based; summary of the method: as §1
L132 [10] = assay: Cytoprotective activity against IR-induced caspase3 cleavage in human L-132 cells at 3 uM pretreated for 1 hr followed by 10 Gy irradiation measured after 48 hrs by immunoblotting analysis; assay type: functional, cell-based; summary of the method: as §1
MEF [11] = assay: Cytoprotective activity against cisplatin-induced PARP cleavage in HSF1 deficient MEF at 3 uM pretreated for 1 hr followed by cisplatin addition measured after 24 hrs by immunoblotting analysis; assay type: functional, cell-based; conditions: Mus musculus; summary of the method: as §2
Mus musculus [12] = assay: Protection against IR-induced mortality in ICR mouse assessed as increase in mean survival days at 5 to 10 mg/kg, ip administered once before and three times after 7 Gy irradiation measured daily for 30 days; assay type: functional, organism-based
Summary of the method: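 Female ICR mice (5–6 weeks, 25–30 g) given 7 Gy whole-body IR; dosed ip at 5 or 10 mg/kg once before and three times after IR, DMSO stock diluted in modified PBS. Survival days and radiation sickness signs checked twice daily; 10 mice per group.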

Mus musculus [13] = assay: Protection against IR-induced reduction in circulating neutrophils in ICR mouse at 10 mg/kg, ip administered once before and three times after 4.5 Gy irradiation measured after 9 days; assay type: functional, organism-based
Summary of the method: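 Female ICR mice (5–6 weeks) given 4.5 Gy whole-body IR, dosed ip at 10 mg/kg once before and three times after IR; 5 per group, sacrificed day 9. BM cellularity from H&E (hematopoietic cells per 200×200 μm area); peripheral WBC, lymphocytes, neutrophils; Ki67 IHC counted in five fields per femur; relative spleen weight vs control. Means ± SD, Student's t test.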

[14] = target: T1, Heat shock factor protein 1 (Homo sapiens); assay: Activation of HSF1 in human L132 cells assessed as increase in HSP70 protein levels at 1 to 3 uM after 12 hrs by immunoblotting analysis; assay type: cell-based
Summary of the method: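 L132 cells treated at 3 μM for 12 h, or at various doses for 12 h, or at 3 μM over a time course. Lysates resolved by SDS-PAGE, blotted to nitrocellulose, milk-blocked, primary antibodies 18 h at 4 °C, ECL detection. HSP27, HSP70 and Ser326-phospho-HSF1 bands normalized to loading control; ≥3 independent experiments; celastrol 1 μM positive control.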

L132 [15] = assay: Cytoprotective activity against paclitaxel-induced cell death in human L-132 cells at 3 uM pretreated for 1 hr followed by paclitaxel addition measured after 24 hrs by FACS analysis; assay type: functional, cell-based
Summary of the method: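 L132 cells in RPMI with 10% FBS. 1 h pretreatment at 3 μM, then 0.5 μM paclitaxel or 20 μM cisplatin for 24 h, or 10 Gy γ-rays for 48 h. Cells trypsinized, washed, stained with propidium iodide and analysed by flow cytometry. Means ± SD of ≥3 independent experiments, fold-change vs negative control.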

`COc1cc(/C=C/C=O)ccc1O` [CONIFERYL ALDEHYDE] was tested. Which Activity (L132 [1]) did it give?
The Activity was “Active”.

What about the Activity (MEF [2]) of the same compound?
Its Activity is “inactive”.

What about the Activity [3] of the same compound?
Its Activity is “Active”.

What about the Activity [4] of the same compound?
The Activity was “Active”.

What about the Activity [5] of the same compound?
Its Activity is “Active”.

And the Activity [6]?
The Activity was “Active”.

And the Activity (L132 [7])?
Its Activity is “Non-Toxic”.

What about the Activity (L132 [8]) of the same compound?
Its Activity is “Active”.

What about the Activity (L132 [9]) of the same compound?
The Activity was “Active”.

And the Activity (L132 [10])?
The Activity was “Active”.

What about the Activity (MEF [11]) of the same compound?
Its Activity is “inactive”.

What about the Activity (Mus musculus [12]) of the same compound?
The Activity was “Active”.

And the Activity (Mus musculus [13])?
Its Activity is “Active”.

And the Activity [14]?
The Activity was “Active”.

What about the Activity (L132 [15]) of the same compound?
The Activity was “Active”.

With `COc1cc(/C=C/CO)ccc1O` [CONIFERYL ALCOHOL] as the compound, how does the Activity (L132 [1]) read?
The Activity was “Active”.

And the Activity (MEF [2])?
The Activity was “inactive”.

And the Activity [3]?
The Activity was “Active”.

What about the Activity [4] of the same compound?
Its Activity is “Active”.

What about the Activity [5] of the same compound?
Its Activity is “Active”.

And the Activity [6]?
Its Activity is “Active”.

And the Activity (L132 [7])?
The Activity was “Non-Toxic”.

What about the Activity (L132 [8]) of the same compound?
The Activity was “Active”.

What about the Activity (L132 [9]) of the same compound?
Its Activity is “Active”.

What about the Activity (L132 [10]) of the same compound?
Its Activity is “Active”.

What about the Activity (MEF [11]) of the same compound?
The Activity was “inactive”.

And the Activity (Mus musculus [12])?
The Activity was “Active”.

And the Activity (Mus musculus [13])?
Its Activity is “Active”.

And the Activity [14]?
The Activity was “Active”.

What about the Activity (L132 [15]) of the same compound?
The Activity was “Active”.
